The source of these data is article PMC3004996 (Bioconjugate chemistry, 2010).

Where two headings read alike, the source gives them in different places. Bridge positions count the residues as written; N and C are the ends. Ends that are not written are not given here. Peptide text beside a SMILES is read from it. * marks the point of attachment. DOTA = O=C(O)CN1CCN(CC(=O)O)CCN(CC(=O)*)CCN(CC(=O)O)CC1

Broadly, the Kd is the free concentration of one partner at which half of the binding sites on the other are occupied at equilibrium, for simple one-to-one binding. Broadly, the tissue uptake is the share of the injected amount in each gram of the tissue.

The target of data set [1] is integrin αvβ3 (Homo sapiens) (UniProt P06756). The following applies: cited from earlier work.
Sequence of integrin αvβ3 (Homo sapiens) (P06756 31-1048, chain 1 of 2): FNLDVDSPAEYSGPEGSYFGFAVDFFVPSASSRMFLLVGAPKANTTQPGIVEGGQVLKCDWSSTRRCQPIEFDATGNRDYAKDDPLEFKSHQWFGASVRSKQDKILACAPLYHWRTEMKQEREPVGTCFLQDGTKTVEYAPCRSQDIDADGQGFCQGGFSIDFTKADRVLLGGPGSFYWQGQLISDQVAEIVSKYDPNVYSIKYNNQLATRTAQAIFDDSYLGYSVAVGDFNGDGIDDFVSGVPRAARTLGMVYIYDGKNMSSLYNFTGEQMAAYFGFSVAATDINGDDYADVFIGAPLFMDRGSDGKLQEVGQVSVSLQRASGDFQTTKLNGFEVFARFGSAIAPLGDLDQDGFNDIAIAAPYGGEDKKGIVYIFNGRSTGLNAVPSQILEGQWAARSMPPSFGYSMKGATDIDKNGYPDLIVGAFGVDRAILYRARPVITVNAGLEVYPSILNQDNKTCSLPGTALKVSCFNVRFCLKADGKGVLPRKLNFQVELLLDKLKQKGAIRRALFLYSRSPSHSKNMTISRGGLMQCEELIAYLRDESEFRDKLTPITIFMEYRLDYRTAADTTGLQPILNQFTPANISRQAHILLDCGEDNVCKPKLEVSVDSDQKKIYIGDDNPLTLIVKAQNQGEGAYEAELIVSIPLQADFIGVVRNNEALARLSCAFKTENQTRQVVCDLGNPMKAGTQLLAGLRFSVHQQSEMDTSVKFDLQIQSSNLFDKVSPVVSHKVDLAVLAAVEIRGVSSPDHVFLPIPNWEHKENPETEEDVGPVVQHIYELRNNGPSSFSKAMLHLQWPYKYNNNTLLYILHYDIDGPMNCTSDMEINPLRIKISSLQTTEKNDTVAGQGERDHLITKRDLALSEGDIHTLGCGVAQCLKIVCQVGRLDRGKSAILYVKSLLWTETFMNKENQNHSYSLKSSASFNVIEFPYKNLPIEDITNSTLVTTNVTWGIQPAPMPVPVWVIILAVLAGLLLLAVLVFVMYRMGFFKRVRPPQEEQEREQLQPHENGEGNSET
Sequence of integrin αvβ3 (Homo sapiens) (P05106 27-788, chain 2 of 2, further chain): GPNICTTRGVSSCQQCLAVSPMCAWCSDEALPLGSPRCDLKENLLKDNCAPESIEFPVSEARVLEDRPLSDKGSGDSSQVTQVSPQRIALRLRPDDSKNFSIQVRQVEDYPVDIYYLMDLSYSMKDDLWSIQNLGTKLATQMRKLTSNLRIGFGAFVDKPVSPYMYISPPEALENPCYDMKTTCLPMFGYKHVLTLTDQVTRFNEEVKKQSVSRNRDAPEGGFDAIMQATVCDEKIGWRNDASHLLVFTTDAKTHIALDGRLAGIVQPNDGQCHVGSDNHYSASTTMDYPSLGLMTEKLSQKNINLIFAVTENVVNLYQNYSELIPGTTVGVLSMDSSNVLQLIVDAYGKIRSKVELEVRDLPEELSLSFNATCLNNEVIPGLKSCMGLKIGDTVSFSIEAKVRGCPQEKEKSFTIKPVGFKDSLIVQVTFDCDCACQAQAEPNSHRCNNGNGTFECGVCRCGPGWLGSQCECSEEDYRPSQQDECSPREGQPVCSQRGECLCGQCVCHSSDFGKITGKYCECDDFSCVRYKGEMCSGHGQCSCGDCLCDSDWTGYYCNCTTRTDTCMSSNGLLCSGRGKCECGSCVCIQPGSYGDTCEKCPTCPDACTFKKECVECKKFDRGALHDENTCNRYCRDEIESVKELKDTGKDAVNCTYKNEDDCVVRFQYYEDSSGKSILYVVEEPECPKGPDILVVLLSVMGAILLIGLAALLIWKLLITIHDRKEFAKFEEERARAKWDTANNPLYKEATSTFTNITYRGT
For data set [2] the following is noted: 1 hr after injection into mice; cited from earlier work.
For data set [3] the following is noted: incubation in serum for 24 h; cited from earlier work.
In a further data set the test system is U87MG tumor xenografts. The conditions noted are these: cited from earlier work.
The next data set deals with αvβ3 integrin (Homo sapiens, UniProt P05106+P06756). The following applies: read-out: KD for αvβ3 integrin; cited from earlier work.
Sequence of αvβ3 integrin (P06756 31-889 limits assumed): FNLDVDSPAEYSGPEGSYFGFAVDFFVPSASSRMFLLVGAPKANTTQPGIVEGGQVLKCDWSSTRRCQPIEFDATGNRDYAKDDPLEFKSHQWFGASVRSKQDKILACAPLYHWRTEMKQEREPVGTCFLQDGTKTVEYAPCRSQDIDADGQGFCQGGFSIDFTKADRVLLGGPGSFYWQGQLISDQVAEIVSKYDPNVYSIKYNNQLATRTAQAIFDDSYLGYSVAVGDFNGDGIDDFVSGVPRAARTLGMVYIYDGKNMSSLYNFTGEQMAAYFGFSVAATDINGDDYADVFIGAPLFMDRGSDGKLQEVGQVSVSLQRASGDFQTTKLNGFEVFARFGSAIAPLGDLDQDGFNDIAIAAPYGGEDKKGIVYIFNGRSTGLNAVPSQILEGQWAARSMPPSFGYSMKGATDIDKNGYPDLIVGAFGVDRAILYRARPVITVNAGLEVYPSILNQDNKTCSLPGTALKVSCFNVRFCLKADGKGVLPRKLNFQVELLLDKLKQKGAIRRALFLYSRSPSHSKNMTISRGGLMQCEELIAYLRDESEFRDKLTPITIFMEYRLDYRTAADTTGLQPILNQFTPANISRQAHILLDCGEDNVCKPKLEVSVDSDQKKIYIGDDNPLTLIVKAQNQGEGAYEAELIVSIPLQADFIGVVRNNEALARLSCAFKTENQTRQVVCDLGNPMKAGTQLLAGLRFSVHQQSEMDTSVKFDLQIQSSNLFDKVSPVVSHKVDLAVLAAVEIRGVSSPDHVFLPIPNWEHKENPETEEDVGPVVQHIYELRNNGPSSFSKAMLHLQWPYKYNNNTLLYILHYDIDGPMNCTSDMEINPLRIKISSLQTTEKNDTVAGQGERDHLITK
Sequence of αvβ3 integrin (P06756 891-1048 partner limits assumed): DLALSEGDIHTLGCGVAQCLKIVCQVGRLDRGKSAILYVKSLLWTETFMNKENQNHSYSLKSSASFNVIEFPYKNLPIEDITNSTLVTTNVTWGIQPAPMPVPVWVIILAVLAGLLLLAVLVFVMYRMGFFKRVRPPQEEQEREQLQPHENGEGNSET
Sequence of αvβ3 integrin (P05106 27-788): as the sequence (P05106 27-788, chain 2 of 2, further chain) above
A further data set relates to U87MG cells. The data set can be described thus: Cell binding and uptake study. Type of data set: cell-based, human. The following applies: 5 × 10^5 U87MG cells, 1 μg c(RGDyK), 37 °C, 30, 60, 120 min. In a few lines:
(§1)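 Cells were suspended in integrin binding buffer (25 mM Tris pH 7.4, 150 mM NaCl, 2 mM CaCl₂, 1 mM MgCl₂, 1 mM MnCl₂, 0.1% BSA). They were incubated with the ⁶⁴Cu-labeled test peptide at 1.5 μCi/tube, with or without c(RGDyK). Cells were then washed three times with chilled PBS, pelleted and gamma-counted. Uptake is % of added radioactivity, in triplicate. U87MG were maintained in DMEM and MDA-MB-435 in L-15, each with 10% heat-inactivated FBS.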

Data set [4] in a line: MicroPET imaging of MDA-MB-435 xenografts. Type of data set: in vivo. The conditions noted are these: female, athymic nude (nu/nu), mouse, tumor (MDA-MB-435 xenograft), iv, total radioactivity. In a few lines:
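MDA-MB-435 cells were grown in Leibovitz L-15 with 10% FBS, and 5 × 10⁶ cells in PBS were implanted subcutaneously in the shoulder of 4-6-week female nude mice. At 8-10 mm tumor diameter, mice (n ≥ 3) received ~100 μCi (~0.5 nmol) labelled probe by tail vein. Imaging used microPET with 3 or 5 min static scans. ROI counts/g/min were converted to %ID/g assuming 1 g/mL, without attenuation correction. Blocking groups were co-injected with 330 μg unlabelled c(RGDyK).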

Data set [5] in a line: In vivo biodistribution, gamma counting of dissected tissue. The following applies: nude (nu/nu), mouse, iv, 100 uCi, total radioactivity. In a few lines:
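U87MG xenograft-bearing anesthetized nude mice received ~100 μCi (~0.5 nmol) of 64Cu/Cy5.5 dual-labelled test peptide by tail vein. They were euthanized at 1, 4 and 24 hr. Dissected tissues were weighed and gamma counted, calibrated against a pre-measured tracer aliquot, and normalized to whole body weight and residual tail activity. Values are %ID/g, mean and standard deviation of three mice.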

Another data set has as its system MDA-MB-435 cells. The experiment in a line: Cell binding and uptake study. Type of data set: cell-based, human. The following applies: 5 × 10^5 MDA-MB-435 cells, 37 °C, 30, 60, 120 min. In a few lines:
as §1

Data set [6] in a line: Stability in mouse serum, radio-HPLC. It counts as in vitro ADME. The conditions noted are these: 50% mouse serum, 37 °C.
Data set [7] can be described thus: In vivo metabolite analysis. Also on record: species or system mouse. The conditions noted are these: radio-HPLC and gamma counting. In a few lines:
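Female athymic nude mice bearing subcutaneous shoulder U87MG xenografts (~10⁷ cells; tumors 8–10 mm) were anesthetized and given 200–400 μCi of ⁶⁴Cu-labeled test peptide by tail vein, then euthanized. Blood and tumor were suspended in ~500 μL PBS plus 500–1000 μL DMF and homogenized by mortar and pestle. Homogenates were passed through a 0.2 μm filter. Filtrates were run on reversed-phase HPLC, with 30 s fractions gamma-counted (cpm).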

Sequence of echistatin (P17347 131-179): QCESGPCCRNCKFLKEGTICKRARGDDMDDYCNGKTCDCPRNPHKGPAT

Turning to echistatin (from UniProt P17347), the equilibrium dissociation constant (Kd) in data set [1] is 0.4 nM.

Consider `CC(C)C[C@@H]1NC(=O)[C@@H]2CSSC[C@@H](C(=O)NCC(N)=O)NC(=O)[C@H](Cc3ccccc3)NC(=O)CNC(=O)[C@H](CC(N)=O)NC(=O)[C@@H]3CCCN3C(=O)CNC(=O)[C@@H]3CSSC[C@H](NC(=O)[C@H](CO)NC(=O)[C@H]([C@@H](C)O)NC(=O)[C@@H]4CCCN4C(=O)[C@H](C)NC(=O)[C@H](Cc4c[nH]c5ccccc45)NC(=O)[C@H](CC(=O)O)NC(=O)CNC(=O)[C@H](CCCNC(=N)N)NC(=O)CNC(=O)[C@H](CCC(N)=O)NC(=O)[C@@H]4CCCN4C(=O)[C@@H](NC(=O)CNC(=O)CN4CCN(CC(=O)O)CCN(CC(=O)O)CCN(CC(=O)O)CC4)CSSC[C@H](NC(=O)CNC(=O)[C@H](C)NC1=O)C(=O)N[C@@H](C(C)C)C(=O)N3)C(=O)N[C@@H](CO)C(=O)N[C@@H](CCC(N)=O)C(=O)N[C@@H](CC(=O)O)C(=O)N[C@@H](CO)C(=O)N[C@@H](CC(=O)O)C(=O)N2` [^64Cu-DOTA-2.5D, metal not drawn] ({DOTA}-GCPQGRGDWAPTSCSQDSDCLAGCVCGPNGFCG-NH2; disulfide 2-24, 14-26, 20-32), for which, in data set [2], the “In vivo metabolic stability in blood, tumor and kidneys” value was “recovered intact”. Further, in data set [3], the Stability in serum result is reported as “only minimal fragmentation”. Besides, the Liver uptake with U87MG tumor xenografts (1 to 4 hr post injection, previously observed) is 1-2 %ID/g. Moreover, the Kidney uptake is given as 8.08 ± 0.67 %ID/g in the data set on U87MG tumor xenografts (1 hr post injection), 2.69 ± 0.48 %ID/g in the data set with U87MG tumor xenografts (4 hr post injection) and 1.25 ± 0.11 %ID/g in the data set on U87MG tumor xenografts (24 hr post injection).

Take “ECESGPCCRNCKFLKEGTICKRARGDDMDDYCNGKTCDCPRNPHKGPAT (disulfide 2-11, 7-32, 8-37, 20-39 (inferred)) [Echistatin]”: the Kd on αvβ3 integrin is approximately 0.4 nM.

On to `CCN1C(=CC=CC=CC2=[N+](CCCCCC(=O)NCCCC[C@H](NC(=O)CN3CCN(CC(=O)O)CCN(CC(=O)O)CCN(CC(=O)O)CC3)C(=O)NCC(=O)NCC(=O)N[C@@H](Cc3ccc(O)cc3)C(=O)NCC(=O)N[C@H]3CSSC[C@@H]4NC(=O)CNC(=O)[C@H](C)NC(=O)[C@H](CC(C)C)NC(=O)[C@@H]5CSSC[C@@H](C(=O)NCC(N)=O)NC(=O)[C@H](Cc6ccccc6)NC(=O)CNC(=O)[C@H](CC(N)=O)NC(=O)[C@@H]6CCCN6C(=O)CNC(=O)[C@H](CSSC[C@H](NC(=O)[C@H](CO)NC(=O)[C@H]([C@@H](C)O)NC(=O)[C@@H]6CCCN6C(=O)[C@H](C)NC(=O)[C@H](Cc6c[nH]c7ccccc67)NC(=O)[C@H](CC(=O)O)NC(=O)CNC(=O)[C@H](CCCNC(=N)N)NC(=O)CNC(=O)[C@H](CCC(N)=O)NC(=O)[C@@H]6CCCN6C3=O)C(=O)N[C@@H](CO)C(=O)N[C@@H](CCC(N)=O)C(=O)N[C@@H](CC(=O)O)C(=O)N[C@@H](CO)C(=O)N[C@@H](CC(=O)O)C(=O)N5)NC(=O)[C@H](C(C)C)NC4=O)c3ccc4c(S(=O)(=O)[O-])cc(S(=O)(=O)O)cc4c3C2(C)C)C(C)(C)c2c1ccc1c(S(=O)(=O)O)cc(S(=O)(=O)O)cc21` (single isomer, unassigned) [^64Cu-DOTA/Cy5.5-2.5D, ^64Cu-DOTA-Lys(Cy5.5)-Gly-Gly-Tyr-2.5D, metal not drawn], for which the “Cell binding and uptake with excess c(RGDyK)” value in the data set on U87MG cells and in the data set with MDA-MB-435 cells (1 μg c(RGDyK)) was “blocked” in each case. Moreover, the tissue uptake at 1 h in [4] (100 uCi) is 1.33 ± 0.02 %ID/g; in [4], 0.82 ± 0.05 %ID/g. In addition, the results for the tissue uptake at 24 h in data set [4] (100 uCi) and in [4] were 1.01 ± 0.1 %ID/g and 0.6 ± 0.09 %ID/g, respectively. The tissue uptake in data set [5] (kidney, Kidney uptake, for 1-4 hr post injection, approximate) is approximately 80 %ID/g; in data set [5] (liver, Liver uptake, at 1-24 hr post injection) it was 4 to 7 %ID/g; in data set [5] (liver, Liver uptake, at 1 and 4 hr post injection), 4 to 7 %ID/g. Moreover, the “Cell binding and uptake, versus U87MG cells” value with MDA-MB-435 cells (1.5 μCi/tube, IBB, gamma counter, triplicate) is on record as “lower levels of probe uptake”. For the same molecule, the “Stability in mouse serum” value in data set [6] (1 hr) is reported as “minimal probe degradation”; in data set [6] (24 hr), “intact probe was unrecoverable”. Further, the “In vivo metabolic stability in tumor” value in data set [7] (U87MG tumor 1 hr post injection) is listed as “significant breakdown of probe”. Besides, in data set [7] (kidney 1 hr post injection), the “In vivo metabolic stability in kidney” value was “intact probe was not able to be recovered”. Besides, the “In vivo metabolic stability in liver” value in data set [7] (liver 1 hr post injection) was “intact probe was not able to be recovered”.
